This is an account of results in ChEMBL document CHEMBL1641583, “Design, synthesis, and biological evaluation of N-acetyl-S-(p-chlorophenylcarbamoyl)cysteine and its analogs as a novel class of anticancer agents” (Bioorg Med Chem, 2011).

Data set [1] concerns OVCAR-3. Briefly: Cytotoxicity against human OVCAR3 cells after 6 days by MTT assay. In kind it is functional, cell-based. The settings on record: OVCAR-3, 144 h. (Tetrazolium assays rely on reduction of a dye to a coloured formazan, in cell work by metabolically active cells.)
Data set [2] has as its system UACC-62. Briefly: Cytotoxicity against human UACC62 cells after 6 days by MTT assay. The settings on record: UACC-62, 144 h. The class given is functional, cell-based.
A short description of data set [3]: Cytotoxicity against human GC3/C1 cells after 6 days by MTT assay. In kind it is functional, cell-based. The note with it: GC3/C1, 144 h.
The subject of data set [4] is SK-MEL-2. Briefly: Cytotoxicity against human SK-MEL-2 cells after 6 days by MTT assay. The note with it: SK-MEL-2, 144 h. The class given is functional, cell-based.
Data set [5] relates to UACC-62. Briefly: Cytotoxicity against human UACC62 cells after 1 to 3 days by MTT assay. In kind it is functional, cell-based.
The test system of data set [6] is UACC-62. Briefly: Ratio of compound IC50 to dacarbazine IC50 for human UACC62 cells. In kind it is functional.
Data set [7] relates to SK-MEL-2. Kind of data set: Cytotoxicity against human SK-MEL-2 cells after 1 to 3 days by MTT assay. The class given is functional, cell-based.
Data set [8] has as its system OVCAR-3. Kind of data set: Cytotoxicity against human OVCAR3 cells after 1 to 3 days by MTT assay. The class given is functional, cell-based.
Data set [9] is described as follows: Solubility of the compound in 0.1 M phosphate buffer at pH 7.4. The class given is physicochemical. Summed up: (§1)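 Solubility measured in ethyl acetate and in 0.1 M phosphate buffer pH 7.4; reported in mg/mL.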
Data set [10] in a line: Solubility of the compound in ethyl acetate. In kind it is physicochemical. A digest of the protocol: as §1
The subject of data set [11] is SK-MEL-2. Kind of data set: Ratio of compound IC50 to dacarbazine IC50 for human SK-MEL-2 cells. In kind it is functional.
Data set [12] in a line: Cell cycle arrest in human GC3/C1 cells assessed as DNA accumulation at 0.01 to 1 uM after 6 days using propidium iodide staining by flow cytometry. In kind it is functional, cell-based. A digest of the protocol: (§2)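 Cells seeded in 75 cm² flasks (GC3/c1 0.3 million, UACC-62 0.14 million) in RPMI 1640/10% FBS, exposed 6 days; adherent cells only trypsinized, PBS-washed, 1 million fixed in 70% ethanol at 4 °C, RNase A 30 min 37 °C, propidium iodide 30 min dark at room temperature; DNA content by flow cytometry; mean ± SD, three independent experiments.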
Background: A flow cytometer gives signals particle by particle.

Data set [13] relates to UACC-62. Kind of data set: Induction of apoptosis in human UACC62 cells assessed as translocation of phosphatidylserine from inner layer to outer layer of cell membrane at > 1 uM after 6 days using annexin V staining by flow cytometry. The class given is functional, cell-based.
The nature of data set [14]: Cytotoxicity against african green monkey CV1 cells after 6 days by MTT assay. The class given is cell-based. The settings on record: Chlorocebus aethiops, CV-1, 144 h.
Another data set concerns NCI-H226. Kind of data set: Cytotoxicity against human NCI-H226 cells after 6 days by MTT assay. The class given is functional, cell-based.
The next data set deals with PC-3. Briefly: Cytotoxicity against human PC3 cells after 6 days by MTT assay. The class given is functional, cell-based.
Data set [15] deals with UACC-62. Kind of data set: Cell cycle arrest in human UACC62 cells assessed as DNA accumulation at 0.01 to 1 uM after 6 days using propidium iodide staining by flow cytometry. In kind it is functional, cell-based. A digest of the protocol: as §2
The next data set concerns A-431. Briefly: Cytotoxicity against human A431 cells after 6 days by MTT assay. In kind it is functional, cell-based.
The test system of data set [16] is UACC-62. Briefly: Induction of apoptosis in human UACC62 cells assessed as translocation of phosphatidylserine from inner layer to outer layer of cell membrane after 6 days using annexin V staining by flow cytometry. In kind it is functional, cell-based. Summed up: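 UACC-62 plated and dosed in 96-well format as for cytotoxicity, 6 days; adherent plus floating cells trypsinized, PBS-washed, 1×10^6 cells/mL in annexin-binding buffer; ~1×10^5 cells stained with Alexa Fluor 488 annexin V and PI 15 min dark, room temperature; early plus late apoptotic fractions summed by flow cytometry; mean ± SD, three experiments.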

The next data set relates to UO-31. Kind of data set: Cytotoxicity against human UO31 cells after 6 days by MTT assay. In kind it is functional, cell-based.

Usually IC50 stands for the concentration that inhibits the measured activity by half. What is called solubility is how much of the substance goes into solution per volume.

≈ marks a conversion by molar mass, not a printed value. Calls of active or inactive are those of the source. The calls are words filed in the database; no cut-off is given here. A value given as a limit tells only on which side of the number the result lay.

Turning to `CC(=O)N[C@@H](CSC(=O)Nc1ccc(C(F)(F)F)cc1[N+](=O)[O-])C(=O)O`, the IC50 (in the data set on OVCAR-3 [1]; in the data set with UACC-62 [2]; in [3]) was above 200 µM in each case.
In the case of `CC(=O)N[C@@H](CSC(=O)Nc1cccc2ccccc12)C(=O)O`, the IC50 (in the data set with OVCAR-3 [1]; in the data set with UACC-62 [2]; in data set [3]) was above 200 µM throughout.
As for `CC(=O)N[C@@H](CSC(=O)Nc1ccccc1F)C(=O)O`, the IC50 (in the data set on OVCAR-3 [1]; with UACC-62 [2]; in [3]) was above 200 µM in each case.
As for `CC(=O)N[C@@H](CSC(=O)Nc1cc(Cl)cc(Cl)c1)C(=O)O`, the IC50 (with OVCAR-3 [1]; with UACC-62 [2]; in [3]) was above 200 µM throughout.
In the case of `COc1ccc(OC)c(NC(=O)SC[C@H](NC(C)=O)C(=O)O)c1`, the 50% inhibitory concentration (IC50) (in the data set with OVCAR-3 [1]; in the data set on UACC-62 [2]; in [3]) was above 200 µM in each case.
`CSc1ccccc1NC(=O)SC[C@H](NC(C)=O)C(=O)O`: the half-inhibitory concentration (IC50) (with OVCAR-3 [1]; in the data set on UACC-62 [2]; in data set [3]) was above 200 µM in each case.
Take `CC(=O)N[C@@H](CSC(=O)Nc1ccc([N+](=O)[O-])cc1Cl)C(=O)O`: the half-inhibitory concentration (IC50) (in the data set on OVCAR-3 [1]; in the data set on UACC-62 [2]; in data set [3]) was above 200 µM throughout.
For `COc1ccc(NC(=O)SC[C@H](NC(C)=O)C(=O)O)cc1`, the IC50 in the data set on OVCAR-3 [1] was above 200 µM; with UACC-62 [2] it was 75.2 µM; in data set [3], above 200 µM.
As to `CC(=O)N[C@@H](CSC(=O)NCc1ccc(Cl)cc1)C(=O)O`, the IC50 (in the data set with OVCAR-3 [1]; in the data set on UACC-62 [2]; in data set [3]) was above 200 µM throughout.
With `CC(=O)N[C@@H](CSC(=O)Nc1ccc(Br)cc1)C(=O)O`, the half-maximal inhibitory concentration (IC50) was above 200 µM in the data set with OVCAR-3 [1], 0.12 µM in the data set on SK-MEL-2 [4], 0.32 µM with UACC-62 [2] and 63.5 µM in [3]. The outcome with UACC-62 [5], in the data set with SK-MEL-2 [7] and in the data set on OVCAR-3 [8] was inactive. Besides, the “Ratio IC50” value in the data set on UACC-62 [6] was 37; in the data set with SK-MEL-2 [11], 1000. Further, the solubility in data set [9] was determined as 24 mg/mL (≈ 66.4 mM); in [10], 50 mg/mL (≈ 138 mM).
`COc1ccccc1NC(=O)SC[C@H](NC(C)=O)C(=O)O`: the IC50 (with OVCAR-3 [1]; in the data set with UACC-62 [2]; in data set [3]) was above 200 µM each time.
`CC(=O)N[C@@H](CSC(=O)Nc1ccc(F)cc1)C(=O)O`: the half-inhibitory concentration (IC50) in the data set on OVCAR-3 [1] is above 200 µM; in the data set on SK-MEL-2 [4] it was 0.43 µM; with UACC-62 [2], 0.036 µM; in data set [3], 114 µM. For the same compound, the result with UACC-62 [5], with SK-MEL-2 [7] and in the data set with OVCAR-3 [8] was inactive. Besides, the figures for the “Ratio IC50” value in the data set on UACC-62 [6] and in the data set with SK-MEL-2 [11] were 328 and 279, respectively. Further, the figures for the solubility in data set [9] and in data set [10] were 26 mg/mL (≈ 86.6 mM) and 388 mg/mL (≈ 1290 mM), respectively.
As to `CN(C)/N=N/c1[nH]cnc1C(N)=O` [DACARBAZINE], the IC50 in the data set on OVCAR-3 [1] is 17.7 µM; with SK-MEL-2 [4], 120 µM; in the data set on UACC-62 [2] it was 11.8 µM; in data set [3], 7.67 µM.
For `CC(=O)N[C@@H](CSC(=O)Nc1ccccc1)C(=O)O`, the values for the IC50 (with OVCAR-3 [1]; in the data set on UACC-62 [2]; in [3]) were 153 µM, 125 µM and 178 µM, respectively.
Regarding `CC(=O)N[C@@H](CSC(=O)Nc1ccccc1Cl)C(=O)O`, the IC50 (in the data set with OVCAR-3 [1]; in the data set on UACC-62 [2]; in data set [3]) was above 200 µM each time.
Consider `CC(=O)N[C@@H](CSC(=O)Nc1ccc(Cl)cc1)C(=O)O`, for which the IC50 in the data set with OVCAR-3 [1] is above 200 µM; in the data set on SK-MEL-2 [4], 0.008 µM; with UACC-62 [2], 0.024 µM; in data set [14] it was 522 µM; in data set [3], 8.13 µM. Further, the result (in [12]; in the data set on UACC-62 [5]; in the data set with UACC-62 [13]; in the data set on SK-MEL-2 [7]; in the data set on OVCAR-3 [8]; in the data set with NCI-H226) was inactive. In addition, the outcome in the data set with PC-3, with UACC-62 [15], in the data set with A-431 and with UO-31 was inactive. The figures for the “Ratio IC50” value with UACC-62 [6] and in the data set on SK-MEL-2 [11] were 490 and 16000, respectively. In addition, the solubility in [9] was found to be 26 mg/mL (≈ 82.1 mM); in data set [10], 721 mg/mL (≈ 2280 mM). For the same compound, the Activity entry in the data set with UACC-62 [16] is “Dose-dependent effect”.
Take `CC(=O)N[C@@H](CSC(=O)Nc1ccc(I)cc1)C(=O)O`: the figures for the IC50 (with OVCAR-3 [1]; in the data set with UACC-62 [2]; in [3]) were above 200 µM, 46.2 µM and above 200 µM, respectively.
As for `COc1ccccc1CNC(=O)SC[C@H](NC(C)=O)C(=O)O`, the concentration for half-maximal inhibition (IC50) (with OVCAR-3 [1]; in the data set on UACC-62 [2]; in data set [3]) was above 200 µM each time.
Take `CC(=O)N[C@@H](CSC(=O)Nc1cccc(Cl)c1)C(=O)O`: the IC50 (in the data set with OVCAR-3 [1]; in the data set on UACC-62 [2]; in data set [3]) was above 200 µM throughout.
